Assay results reported in ChEMBL document CHEMBL1128539, “Novel antagonists of platelet-activating factor. 2. Synthesis and structure-activity relationships of potent and long-acting heterofused [1,5]benzodiazepine and [1,4]diazepine derivatives of 2-methyl-1-phenylimidazo[4,5-c]pyridine” (J Med Chem, 1995).
One block for each compound: values may come before it.

Columns and labels:
Canis familiaris [1] = assay: Duration of action in Conscious Dog at a dose of […] po; format: ADME, organism-based, Canis lupus familiaris; details: in vivo
Canis familiaris [2] = assay: Duration of action in Conscious Dog at a dose of 0.15 mg/kg po; format: ADME, organism-based, Canis lupus familiaris; set-up: dose 0.15 mg/kg, route oral; details: in vivo
Canis familiaris [3] = assay: Duration of action in Conscious Dog at a dose of 0.5 mg/kg po; format: ADME, organism-based, Canis lupus familiaris; set-up: dose 0.5 mg/kg, route oral; details: in vivo
Canis familiaris [4] = assay: Duration of action in Conscious Dog at a dose of 0.1 mg/kg po; format: ADME, organism-based, Canis lupus familiaris; set-up: dose 0.1 mg/kg, route oral; details: in vivo
Canis familiaris [5] = assay: Duration of action in Conscious dog at a dose of 0.2 mg/kg po; format: ADME, organism-based, Canis lupus familiaris; set-up: dose 0.2 mg/kg, route oral; details: in vivo
Canis familiaris [6] = assay: Duration of action in Conscious Dog at a dose of […] po; format: ADME, organism-based, Canis lupus familiaris; set-up: dose 0.025 mg/kg, route oral; details: in vivo
Canis familiaris [7] = assay: Duration of action in Conscious Dog at a dose of 0.05 mg/kg po; format: ADME, organism-based, Canis lupus familiaris; set-up: dose 0.05 mg/kg, route oral; details: in vivo
Canis familiaris [8] = assay: Duration of action in Conscious Dog at a dose of 0.2 mg/kg po; format: ADME, organism-based, Canis lupus familiaris; set-up: dose 0.2 mg/kg, route oral; details: in vivo
[9] = target: Platelet-activating factor receptor (Oryctolagus cuniculus); assay: In vitro antagonist activity against platelet activating factor (PAF) receptor, using washed rabbit platelets
Canis familiaris [10] = assay: Duration of action in Conscious Dog at 0.1 mg/kg po; format: ADME, organism-based, Canis lupus familiaris; set-up: dose 0.1 mg/kg, route oral; details: in vivo
Summary of the method: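 Conscious dogs. Before dosing, each dog's minimum PAF concentration giving irreversible whole-blood aggregation was set (30–50 nM). Compound was given by gavage in minimal 0.01 M HCl. Blood drawn 2 h later was challenged ex vivo with 10× (or 30×) that PAF level. If uninhibited, a larger second dose was given and blood resampled 2 h later. If inhibited, sampling continued until predose aggregation returned.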

Canis familiaris [11] = assay: Duration of action in Conscious Dog at a dose of 0.3 mg/kg po; format: ADME, organism-based, Canis lupus familiaris; set-up: dose 0.3 mg/kg, route oral; details: in vivo
Canis familiaris [12] = assay: Duration of action in Conscious Dog at a dose of 0.075 mg/kg po; format: ADME, organism-based, Canis lupus familiaris; set-up: dose 0.075 mg/kg, route oral; details: in vivo

Duration of action (Canis familiaris [1]): 2 h
Compound: Cc1nc2cnccc2n1-c1ccc(C2=Nc3cc(C(=O)N4CCOCC4)cnc3N(C)C(=O)C2)cc1

Duration of action (Canis familiaris [2]): 0 h
Duration of action (Canis familiaris [3]): > 8 h
Compound: Cc1nn(C)c2c1NC(=O)CC(c1ccc(-n3c(C)nc4cnccc43)cc1)=N2

Duration of action (Canis familiaris [4]): > 8 h
Compound: Cc1nc2cnccc2n1-c1ccc(C2=Nc3c(-c4ccccc4)nn(C)c3N(C)C(=O)C2)cc1

Duration of action (Canis familiaris [5]): 7 h
Compound: Cc1nc2cnccc2n1-c1ccc(C2=Nc3cc(Cl)c(Cl)cc3-n3ccnc3C2)cc1

Duration of action (Canis familiaris [6]): 9 h
Duration of action (Canis familiaris [7]): > 10 h
Compound: Cc1nc2cnccc2n1-c1ccc(C2=Nc3c(-c4cccnc4)nn(C)c3N(C)C(=O)C2)cc1

Duration of action (Canis familiaris [8]): 4 h
Compound: Cc1nc2cnccc2n1-c1ccc(C2=Nc3cc(Br)cnc3N(C)C(=O)C2)cc1

Compound: Cc1nnc2n1-c1sc3c(c1C(c1ccccc1Cl)=NC2)CC(C(=O)N1CCOCC1)C3 (centres undefined) [BEPAFANT]
IC50 [9]: 73 nM
Duration of action (Canis familiaris [10]): 7 h

Duration of action (Canis familiaris [4]): 9 h
Compound: Cc1cc(C)c2c(n1)N(C)C(=O)CC(c1ccc(-n3c(C)nc4cnccc43)cc1)=N2

Duration of action (Canis familiaris [11]): 0 h
Compound: Cc1nn(C)c2c1N=C(c1ccc(-n3c(C)nc4cnccc43)cc1)CC(=O)N2

Duration of action (Canis familiaris [2]): 0 h
Duration of action (Canis familiaris [3]): < 8 h
Compound: Cc1cc(C)c2c(n1)NC(=O)CC(c1ccc(-n3c(C)nc4cnccc43)cc1)=N2

Duration of action (Canis familiaris [12]): 8 h
Compound: CCOC(=O)C1=C(c2ccc(-n3c(C)nc4cnccc43)cc2)NC(C)=C(C(=O)Nc2ccccn2)C1c1ccccc1Cl (centres undefined)

Duration of action (Canis familiaris [8]): 4 h
Compound: Cc1nn(C)c2c1N=C(c1ccc(-n3c(C)nc4cnccc43)cc1)CC(=O)N2C

Duration of action (Canis familiaris [4]): 4 h
Compound: CCN(CC)C(=O)c1cnc2c(c1)N=C(c1ccc(-n3c(C)nc4cnccc43)cc1)CC(=O)N2C

Duration of action (Canis familiaris [6]): 0 h
Duration of action (Canis familiaris [12]): 8 h
Compound: Cc1nc2cnccc2n1-c1ccc(C2=Nc3c(C4CCCCC4)nn(C)c3N(C)C(=O)C2)cc1
